# Experiments:
# P388 [1] = assay: Antitumor activity against mouse P388 cells allografted in CDF1 mouse assessed as tumor inhibition at 12.5 mg/kg, ip on days 5, 9 and 13 relative to untreated control; assay type: functional; conditions: route intraperitoneal
# In short: (§1)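 CDF₁ mice given 10⁶ P388 lymphocytic leukemia cells ip on day 0; drug ip on days 5, 9 and 13. Six mice per dose level (five for one compound). T/C % = median survival time as percent of untreated controls. Acute toxic death counted as survival under 5 days after treatment.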
# P388 [2] = assay: Antitumor activity against mouse P388 cells allografted in CDF1 mouse assessed as tumor inhibition at 6.25 mg/kg, ip on days 5, 9 and 13 relative to untreated control; assay type: functional; conditions: route intraperitoneal; in short: as §1
# P388 [3] = assay: Antitumor activity against mouse P388 cells allografted in CDF1 mouse assessed as tumor inhibition at 25 mg/kg, ip on days 5, 9 and 13 relative to untreated control; assay type: functional; conditions: route intraperitoneal; in short: as §1
# P388 [4] = assay: Antitumor activity against mouse P388 cells allografted in CDF1 mouse assessed as tumor inhibition at 3.13 mg/kg, ip on days 5, 9 and 13 relative to untreated control; assay type: functional; conditions: route intraperitoneal; in short: as §1
# P388 [5] = assay: Antitumor activity against mouse P388 cells allografted in CDF1 mouse assessed as tumor inhibition at 50 mg/kg, ip on days 5, 9 and 13 relative to untreated control; assay type: functional; conditions: route intraperitoneal; in short: as §1
# Mus musculus [6] = assay: Toxicity in CDF1 mouse allografted with mouse P388 cells assessed as survival at 3.13 to 50 mg/kg, ip on days 5, 9 and 13; assay type: organism-based; parameters: dose 3.13-50 mg/kg, route intraperitoneal; conditions: in vivo
# In short: (§2)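 CDF1 mice were inoculated ip with 10⁶ P388 lymphocytic leukemia cells on day 0. Drug was given ip on days 5, 9 and 13, with six mice per dose level. Read-out was median survival time as percent of untreated controls (T/C). Acute toxic-drug deaths were defined as survival under 5 days after treatment injection.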
# Mus musculus [7] = assay: Toxicity in BDF1 mouse allografted with mouse B16 cells at 100 mg/kg, ip on day 5; conditions: in vivo
# Mus musculus [8] = assay: Toxicity in CDF1 mouse allografted with mouse P388 cells assessed as survival at 25 to 400 mg/kg, ip on days 5, 9 and 13; assay type: organism-based; parameters: dose 25-400 mg/kg, route intraperitoneal; conditions: in vivo
# In short: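 Median survival time was expressed as percent of untreated controls (T/C). Acute toxic-drug deaths were scored as survival under 5 days after treatment injection.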
# P388 [9] = assay: Antitumor activity against mouse P388 cells allografted in CDF1 mouse assessed as tumor inhibition at 400 mg/kg, ip on days 5, 9 and 13 relative to untreated control; assay type: functional; conditions: route intraperitoneal; in short: as §1
# B16 [10] = assay: Antitumor activity against mouse B16 cells allografted in BDF1 mouse assessed as tumor inhibition at 25 mg/kg, ip on day 5 relative to untreated control; conditions: route intraperitoneal
# B16 [11] = assay: Antitumor activity against mouse B16 cells allografted in BDF1 mouse assessed as tumor inhibition at 12.5 mg/kg, ip on day 5 relative to untreated control; conditions: route intraperitoneal
# P388 [12] = assay: Antitumor activity against mouse P388 cells allografted in CDF1 mouse assessed as tumor inhibition at 100 mg/kg, ip on days 5, 9 and 13 relative to untreated control; assay type: functional; conditions: route intraperitoneal; in short: as §1
# Mus musculus [13] = assay: Toxicity in BDF1 mouse allografted with mouse B16 cells at 200 mg/kg, ip on day 5; conditions: in vivo
# B16 [14] = assay: Antitumor activity against mouse B16 cells allografted in BDF1 mouse assessed as tumor inhibition at 50 mg/kg, ip on day 5 relative to untreated control; conditions: route intraperitoneal
# Mus musculus [15] = assay: Toxicity in CDF1 mouse allografted with mouse P388 cells assessed as survival at 12.5 to 200 mg/kg, ip on days 5, 9 and 13; assay type: organism-based; parameters: dose 12.5-200 mg/kg, route intraperitoneal; conditions: in vivo; in short: as §2
# P388 [16] = assay: Antitumor activity against mouse P388 cells allografted in CDF1 mouse assessed as tumor inhibition at 200 mg/kg, ip on days 5, 9 and 13 relative to untreated control; assay type: functional; conditions: route intraperitoneal; in short: as §1
# B16 [17] = assay: Antitumor activity against mouse B16 cells allografted in BDF1 mouse assessed as tumor inhibition at 4 mg/kg, ip on day 5 relative to untreated control; conditions: route intraperitoneal
# Mus musculus [18] = assay: Toxicity in BDF1 mouse allografted with mouse B16 cells at 16 mg/kg, ip on day 5; conditions: in vivo
# P388 [19] = assay: Antitumor activity against mouse P388 cells allografted in CDF1 mouse assessed as tumor inhibition at 16 mg/kg, ip on days 5, 9 and 13 relative to untreated control; assay type: functional; conditions: route intraperitoneal; in short: as §1
# P388 [20] = assay: Antitumor activity against mouse P388 cells allografted in CDF1 mouse assessed as tumor inhibition at 32 mg/kg, ip on days 5, 9 and 13 relative to untreated control; assay type: functional; conditions: route intraperitoneal; in short: as §1
# Mus musculus [21] = assay: Toxicity in CDF1 mouse allografted with mouse P388 cells assessed as survival at 2 to 32 mg/kg, ip on days 5, 9 and 13; assay type: organism-based; parameters: dose 2-32 mg/kg, route intraperitoneal; conditions: in vivo; in short: as §2
# P388 [22] = assay: Antitumor activity against mouse P388 cells allografted in CDF1 mouse assessed as tumor inhibition at 2 mg/kg, ip on days 5, 9 and 13 relative to untreated control; assay type: functional; conditions: route intraperitoneal; in short: as §1
# B16 [23] = assay: Antitumor activity against mouse B16 cells allografted in BDF1 mouse assessed as tumor inhibition at 2 mg/kg, ip on day 5 relative to untreated control; conditions: route intraperitoneal
# P388 [24] = assay: Antitumor activity against mouse P388 cells allografted in CDF1 mouse assessed as tumor inhibition at 8 mg/kg, ip on days 5, 9 and 13 relative to untreated control; assay type: functional; conditions: route intraperitoneal; in short: as §1
# B16 [25] = assay: Antitumor activity against mouse B16 cells allografted in BDF1 mouse assessed as tumor inhibition at 1 mg/kg, ip on day 5 relative to untreated control; conditions: route intraperitoneal
# P388 [26] = assay: Antitumor activity against mouse P388 cells allografted in CDF1 mouse assessed as tumor inhibition at 4 mg/kg, ip on days 5, 9 and 13 relative to untreated control; assay type: functional; conditions: route intraperitoneal; in short: as §1
# P388 [27] = assay: Antitumor activity against mouse P388 cells allografted in CDF1 mouse assessed as tumor inhibition at 1 mg/kg, ip on days 5, 9 and 13 relative to untreated control; assay type: functional; conditions: route intraperitoneal; in short: as §1
# Mus musculus [28] = assay: Toxicity in CDF1 mouse allografted with mouse P388 cells assessed as survival at 1 to 16 mg/kg, ip on days 5, 9 and 13; assay type: organism-based; parameters: dose 1-16 mg/kg, route intraperitoneal; conditions: in vivo; in short: as §2
# B16 [29] = assay: Antitumor activity against mouse B16 cells allografted in BDF1 mouse assessed as tumor inhibition at 8 mg/kg, ip on day 5 relative to untreated control; conditions: route intraperitoneal
# Mus musculus [30] = assay: Toxicity in BDF1 mouse allografted with mouse B16 cells at 1 to 16 mg/kg, ip on day 5; conditions: in vivo
# B16 [31] = assay: Antitumor activity against mouse B16 cells allografted in BDF1 mouse assessed as tumor inhibition at 16 mg/kg, ip on day 5 relative to untreated control; conditions: route intraperitoneal
smiles,measurement,setting,value
COc1cccc2c1C(=O)c1c(O)c3c(c(O)c1C2=O)C[C@@](O)(C(C)=O)C[C@@H]3O[C@H]1C[C@H](O)[C@H](O)[C@@H](C)O1,T/C,P388 [1],97%
same,T/C,P388 [2],102%
same,T/C,P388 [3],100%
same,T/C,P388 [4],100%
same,T/C,P388 [5],102%
same,Activity,Mus musculus [6],Non-toxic
COc1cccc2c1C(=O)c1c(O)c3c(c(O)c1C2=O)C[C@@](O)(C(C)=O)C[C@@H]3O[C@H]1C[C@H](O)[C@H](O)[C@H](C)O1,Activity,Mus musculus [7],Toxic
same,T/C,P388 [3],125%
same,Activity,Mus musculus [8],Non-toxic
same,T/C,P388 [9],89%
same,T/C,B16 [10],126%
same,T/C,B16 [11],113%
same,T/C,P388 [12],156%
same,T/C,P388 [5],183%
same,Activity,Mus musculus [13],Toxic
same,T/C,B16 [14],146%
COc1cccc2c1C(=O)c1c(O)c3c(c(O)c1C2=O)C[C@@](O)(C(C)=O)C[C@@H]3O[C@@H]1C[C@H](OC(=O)c2ccc([N+](=O)[O-])cc2)[C@H](OC(=O)c2ccc([N+](=O)[O-])cc2)[C@@H](C)O1,T/C,P388 [1],110%
same,T/C,P388 [2],106%
same,T/C,P388 [3],107%
same,T/C,P388 [4],101%
same,T/C,P388 [5],105%
same,Activity,Mus musculus [6],Non-toxic
COc1cccc2c1C(=O)c1c(O)c3c(c(O)c1C2=O)C[C@@](O)(C(C)=O)C[C@@H]3O[C@@H]1C[C@H](O)[C@H](O)[C@@H](C)O1,T/C,P388 [1],100%
same,T/C,P388 [2],100%
same,T/C,P388 [3],101%
same,T/C,P388 [4],99%
same,T/C,P388 [5],101%
same,Activity,Mus musculus [6],Non-toxic
COc1cccc2c1C(=O)c1c(O)c3c(c(O)c1C2=O)C[C@@](O)(C(C)=O)C[C@@H]3O[C@H]1C[C@H](OC(C)=O)[C@H](OC(C)=O)[C@H](C)O1,T/C,P388 [1],100%
same,Activity,Mus musculus [15],Non-toxic
same,T/C,P388 [3],108%
same,T/C,P388 [12],155%
same,T/C,P388 [5],110%
same,T/C,P388 [16],186%
COc1cccc2c1C(=O)c1c(O)c3c(c(O)c1C2=O)C[C@@](O)(C(C)=O)C[C@@H]3O[C@H]1C[C@H](N)[C@H](O)[C@H](C)O1 [DAUNORUBICIN],T/C,B16 [17],96%
same,Activity,Mus musculus [18],Toxic
same,T/C,P388 [19],122%
same,T/C,P388 [20],97%
same,Activity,Mus musculus [21],Non-toxic
same,T/C,P388 [22],116%
same,T/C,B16 [23],127%
same,T/C,P388 [24],151%
same,T/C,B16 [25],122%
same,T/C,P388 [26],123%
COc1cccc2c1C(=O)c1c(O)c3c(c(O)c1C2=O)C[C@@](O)(C(=O)CO)C[C@@H]3O[C@H]1C[C@H](N)[C@H](O)[C@H](C)O1 [DOXORUBICIN],T/C,B16 [17],132%
same,T/C,P388 [27],118%
same,T/C,P388 [19],114%
same,Activity,Mus musculus [28],Non-toxic
same,T/C,B16 [29],150%
same,Activity,Mus musculus [30],Non-toxic
same,T/C,P388 [22],132%
same,T/C,B16 [23],122%
same,T/C,P388 [24],150%
same,T/C,B16 [25],118%
same,T/C,B16 [31],156%
same,T/C,P388 [26],149%
COc1cccc2c1C(=O)c1c(O)c3c(c(O)c1C2=O)C[C@@](O)(C(C)=O)C[C@@H]3O[C@H]1C[C@H](OC(=O)c2ccc([N+](=O)[O-])cc2)[C@H](OC(=O)c2ccc([N+](=O)[O-])cc2)[C@@H](C)O1,T/C,P388 [1],99%
same,T/C,P388 [2],100%
same,T/C,P388 [3],106%
same,T/C,P388 [4],98%
same,T/C,P388 [5],101%
same,Activity,Mus musculus [6],Non-toxic
